Assay results of several laboratories.
FLT3 autoinhibited: Receptor-type tyrosine-protein kinase FLT3, autoinhibited (FLT3, Homo sapiens, UniProt P36888)
FLT3: Receptor-type tyrosine-protein kinase FLT3 (FLT3, Homo sapiens, UniProt P36888)
FLT3 N841I: Receptor-type tyrosine-protein kinase FLT3 (FLT3, Homo sapiens, UniProt P36888, N841I)
FLT3 D835H: Receptor-type tyrosine-protein kinase FLT3 (FLT3, Homo sapiens, UniProt P36888, D835H)
FLT3 ITD: Receptor-type tyrosine-protein kinase FLT3 (FLT3, Homo sapiens, UniProt P36888, ITD)
FLT3 K663Q: Receptor-type tyrosine-protein kinase FLT3 (FLT3, Homo sapiens, UniProt P36888, K663Q)
FLT3 D835V: Receptor-type tyrosine-protein kinase FLT3 (FLT3, Homo sapiens, UniProt P36888, D835V)
FLT3 R834Q: Receptor-type tyrosine-protein kinase FLT3 (FLT3, Homo sapiens, UniProt P36888, R834Q)

Cc1cnc(Nc2ccc(C(=O)N3CCC(N4CCCC4)CC3)cc2)nc1-c1cc2ccccc2s1 — remaining binding (FLT3 autoinhibited; binding, competition with immobilised ligand; 1 µM): 9.5%
O=c1nc(-c2ccccn2)sc2ccccc12 — remaining binding (FLT3; binding, competition with immobilised ligand; 1 µM): 93%
O=C(c1ccc(Nc2ncc(Cl)c(-c3ccc(Cl)s3)n2)cc1)N1CCC(N2CCCC2)CC1 — remaining binding (FLT3 N841I; binding, competition with immobilised ligand; 1 µM): 0.4%
c1cncc(-c2cccc(Nc3nccc(NC4CCCCC4)n3)c2)c1 — remaining binding (FLT3 D835H; binding, competition with immobilised ligand; 10 µM): 1.6%
O=C(NC1CCC1)c1ccc2nc(-c3cccc(NS(=O)(=O)NCCN4CCCCC4)c3)cn2c1 — remaining binding (FLT3 ITD; cell-free assay, competition with immobilised ligand; 10 µM): 100%
N[C@H]1CCN(c2nccc(-c3cnn4ncccc34)n2)C1 — remaining binding (FLT3 K663Q; binding; 1 µM): 100%
COc1ncc2cc3ccccc3nc2c1C#N — remaining binding (FLT3 ITD; cell-free assay, competition with immobilised ligand; 5 µM): 94%
c1cnn2ncc(-c3ccnc(N4CCC45COC5)n3)c2c1 — remaining binding (FLT3 D835H; binding; 1 µM): 64%
O=C(NCC1CCOCC1)c1n[nH]cc1NC(=O)c1c(F)cccc1F — remaining binding (FLT3; binding, competition with immobilised ligand; 1 µM): 92%
c1ccc(N2CCN(Cc3nc4ccccc4[nH]3)CC2)nc1 — remaining binding (FLT3; binding, competition with immobilised ligand; 1 µM): 100%
COc1cnc(Nc2cccc(S(N)(=O)=O)c2)nc1N1CCN(c2ccccc2)CC1 — remaining binding (FLT3 D835V; binding, competition with immobilised ligand; 1 µM): 49%
C[C@@H]1CCN(c2nccc(-c3cnn4ncccc34)n2)C1 — remaining binding (FLT3; binding; 1 µM): 100%
O=C(NCCCN1CCOCC1)c1ccc(Nc2nccc(-c3cc4ccccc4s3)n2)cc1 — remaining binding (FLT3 R834Q; binding, competition with immobilised ligand; 1 µM): 43%
O=C(Nc1c[nH]nc1C(=O)NC1CCNCC1)c1cc(F)cc(F)c1 — remaining binding (FLT3 K663Q; binding, competition with immobilised ligand; 1 µM): 96%
CN(C)C(=O)Cn1cc(-c2nc(C3(c4ccc(-c5cnc(N)nc5)cc4)CC3)no2)cn1 — remaining binding (Receptor-type tyrosine-protein kinase FLT3 (FLT3, Homo sapiens, UniProt P36888, D835V/ITD); cell-free assay, competition with immobilised ligand; 1 µM): 89%
CN1CCN(c2ccc(Nc3nccc(-c4ccccc4)n3)cc2C(F)(F)F)CC1 — remaining binding (FLT3 D835H; binding; 10 µM): 0.2%
Nc1ncc2c(n1)-c1c([nH]c3ccc(C#CC4CC4)cc13)CCCC2 — remaining binding (FLT3 R834Q; binding, competition with immobilised ligand; 1 µM): 79%
CCN1CCN(Cc2ccc(C(=O)Nc3ccc(C)c(Oc4ccc5c(c4)CC(=O)N5)c3)cc2C(F)(F)F)CC1 — remaining binding (FLT3 R834Q; binding, competition with immobilised ligand; 1 µM): 100%
Cc1nc(N2CC[C@@H](O)C2)ncc1-c1cc(C(F)(F)F)cc2[nH]ncc12 — remaining binding (Receptor-type tyrosine-protein kinase FLT3 (FLT3, Homo sapiens, UniProt P36888, F691L/ITD); binding, competition with immobilised ligand; 1 µM): 69%
CN(CCCC(F)(F)F)c1nccc(-c2cnn3ncccc23)n1 — remaining binding (FLT3 K663Q; binding; 1 µM): 88%
CC(=O)N1CCC(c2ccc(C(=O)NC(=N)N)cc2C(F)(F)F)CC1 — remaining binding (FLT3 K663Q; cell-free assay, competition with immobilised ligand; 1 µM): 100%
CN(C)c1ncc(F)c(-c2cnn3ncccc23)n1 — remaining binding (FLT3 autoinhibited; binding; 1 µM): 72%
COc1cc(-c2cn(C3CCc4ccccc4N(CC(F)(F)F)C3=O)nn2)ccc1-n1ccc(C)n1 (stereo not shown) — remaining binding (FLT3; cell-free assay, competition with immobilised ligand; 1 µM): 85%
O=C(c1ccc(Nc2nccc(-c3cc4ccccc4s3)n2)cc1)N1CCC(N2CCCC2)CC1 — remaining binding (FLT3 D835H; binding, competition with immobilised ligand; 1 µM): 29%
C=CC(=O)N1CCC(C(=O)NCC(=O)N2CCN(c3nc(-c4cnc(N)nc4C(F)F)nc(N4CCOCC4)n3)CC2)CC1 — remaining binding (FLT3 D835H; binding, competition with immobilised ligand; 1 µM): 100%
Cc1c(C(=O)O)cc(-c2ccc(C3CCNCC3)cc2)c2ccc(-c3ccc(C(F)(F)F)cc3)cc12 — remaining binding (FLT3; binding, competition with immobilised ligand; 1 µM): 100%
CNC(=O)[C@@H]1CC[C@@H](n2c(-c3ccc4cnccc4c3)nc3ccc(C(=O)NCc4cccc(C(N)=O)c4)cc32)C1 — remaining binding (Receptor-type tyrosine-protein kinase FLT3 (FLT3, Homo sapiens, UniProt P36888, D835Y); binding, competition with immobilised ligand; 1 µM): 100%
COc1ccnn2ncc(-c3ccnc(N(C)C)n3)c12 — remaining binding (FLT3 D835V; binding; 1 µM): 81%
O=C(NCCCN1CCOCC1)c1ccc(Nc2ncc(Cl)c(-c3ccc(Cl)s3)n2)cc1 — remaining binding (FLT3 ITD; binding, competition with immobilised ligand; 1 µM): 0.75%
CC1CCCN1c1nccc(-c2cnn3ncccc23)n1 (stereo not shown) — remaining binding (FLT3 N841I; binding; 1 µM): 75%
CN1CCN(c2ccc(Nc3nccc(-c4cccc([N+](=O)[O-])c4)n3)cc2C(F)(F)F)CC1 — remaining binding (FLT3 D835V; binding; 10 µM): 0%
C[C@@H](c1ccc(-n2cnc3c(N)ncnc32)cc1)N1CCc2nn(C)c(Cc3ccccc3)c2C1=O — remaining binding (FLT3 R834Q; binding, competition with immobilised ligand; 0.1 µM): 88%
COc1cnc(Nc2cccc(S(N)(=O)=O)c2)nc1N1CCN(c2ccccc2)C(=O)C1 — remaining binding (FLT3 D835H; binding, competition with immobilised ligand; 1 µM): 93%
CNC(=O)Nc1ccc2c(c1)[C@@]1(CC2)OC(=O)N(CC(=O)N(Cc2ccc(F)cc2)[C@@H](C)C(F)(F)F)C1=O — remaining binding (FLT3 D835V; cell-free assay, competition with immobilised ligand; 1 µM): 81%
CN(c1nccc(-c2cnn3ncccc23)n1)C1CC1 — remaining binding (FLT3 K663Q; binding; 1 µM): 83%
CC(C)(C)c1ccc(-c2nc(CBr)nn2-c2cccc(O)c2)cc1 — remaining binding (FLT3; cell-free assay, competition with immobilised ligand; 10 µM): 82%
O=C(c1ccc(Nc2ncc(Cl)c(-c3cc4ccccc4s3)n2)cc1)N1CCC(N2CCCC2)CC1 — remaining binding (FLT3 D835V; binding, competition with immobilised ligand; 1 µM): 1.3%
